According to PubChem BioAssay:
The list shows a part of the results. Unmarked numbers belong to inactive results. Activity calls are given as the source filed them.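 The calls were made as follows, unless noted: active = mean inhibition across replicates above the hit cutoff set in the primary screen (cut at about 30% in these data); inactive = the rest.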

Target: (Lyso)-N-acylphosphatidylethanolamine lipase (Mus musculus) (UniProt Q8VD66)
Assay: mouse ABHD4 hydrolase blockers, triplicate – biochemical, fluorescence polarization, confirmation (AID 720658)
Details: purified mABHD4, FP-Rh probe fluorescence polarization; at 8.92 µM; active compounds read high
In short: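 System: mouse wild-type ABHD4 enzyme; also added: Rhodamine-tagged fluorophosphonate probe FP-Rh; schedule: 45 min compound pretreatment plus 60 min FP-Rh labeling, 25 °C; detection: fluorescence polarization, excitation 525 nm, emission 598 nm; control set: S159A mutant ABHD4 plus DMSO as 100%, wild-type plus DMSO 0%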

Chain of (Lyso)-N-acylphosphatidylethanolamine lipase (Mus musculus) (Q8VD66 whole entry, looked up): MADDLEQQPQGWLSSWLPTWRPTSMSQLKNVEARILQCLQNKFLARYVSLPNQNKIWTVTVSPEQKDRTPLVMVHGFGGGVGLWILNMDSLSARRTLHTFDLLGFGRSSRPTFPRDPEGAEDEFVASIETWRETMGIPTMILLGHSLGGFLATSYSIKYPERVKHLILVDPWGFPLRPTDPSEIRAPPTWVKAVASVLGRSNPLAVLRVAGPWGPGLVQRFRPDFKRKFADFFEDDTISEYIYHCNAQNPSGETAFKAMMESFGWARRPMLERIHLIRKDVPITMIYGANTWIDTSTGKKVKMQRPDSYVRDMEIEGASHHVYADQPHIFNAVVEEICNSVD

**Q.** For O=C(O)c1ccc(N/N=C/c2cn(-c3ccccc3)nc2-c2cccs2)cc1, which inhibition is on record?
**A.** 57.4% (active)

**Q.** With CCOC(=O)Cn1c2c(n(-c3ccc(F)cc3)c1=O)C=C(c1ccccc1)[C@@H](C)C(C(=O)N(C)C1CCCCC1)=C2 as the compound, how does the inhibition read?
**A.** 29.3%

**Q.** Which inhibition does the source give for COc1ccc(Br)cc1/C=N/Nc1ccc(Cl)c(C(=O)O)c1 here?
**A.** 32.5% (active)

**Q.** With CC(C)(C)C(=O)OCc1nc(-c2ccc(O)c(O)c2)cs1 as the compound, how does the inhibition read?
**A.** 28.1%

**Q.** How did the inhibition turn out when CCOc1cc(/C=C2/N=C(c3ccc(C(C)(C)C)cc3)OC2=O)cc(Cl)c1OS(C)(=O)=O was run?
**A.** 18.8%

**Q.** Which inhibition does the source give for Oc1ccc(/C=N/Nc2ccc(C(F)(F)F)cn2)cc1O here?
**A.** 34% (active)

**Q.** OCCNc1nc(Nc2ccc(Cl)c(Cl)c2)nc2ccccc12 was tested. Which inhibition did it give?
**A.** 40.4% (active)

**Q.** For COc1ccc2nc(Nc3nc4ccc(NC(C)=O)cc4s3)sc2c1, which inhibition is on record?
**A.** 39.4% (active)

**Q.** How did the inhibition turn out when COc1cc(/C=C2/C(=O)NN(c3cccc(Cl)c3)C2=O)cc(Br)c1O was run?
**A.** 38.8% (active)

**Q.** CCOc1ccc2nc(Nc3nc4ccc(NC(C)=O)cc4s3)sc2c1 was tested. Which inhibition did it give?
**A.** 30.9% (active)

**Q.** How did the inhibition turn out when c1ccc2sc(NN=C3CCCC3)nc2c1 was run?
**A.** -1.86%

**Q.** Which inhibition does the source give for COc1cc(C(=O)Nn2c(O)c(C3=c4ccccc4=NC3=O)sc2=S)ccc1O here?
**A.** 77.4% (active)

**Q.** With CCN1C(=O)/C(=C2/Sc3ccccc3N2CCCS(=O)(=O)O)SC1=S as the compound, how does the inhibition read?
**A.** 24.3%

**Q.** How did the inhibition turn out when CCOC(=O)[C@H]1Nc2ccc(Cl)cc2[C@@H]2[C@H]1C1CC(c3ccccc31)N2C(=O)OCc1ccccc1 (stereo not given in full) was run?
**A.** 42% (active)

**Q.** For Cc1oc2cc(Br)c(O)c(Br)c2c1C(=O)c1ccccc1, which inhibition is on record?
**A.** 53% (active)

**Q.** NC(N)=N/N=C/c1ccc(OCc2ccc(Cl)cc2Cl)cc1 was tested. Which inhibition did it give?
**A.** 46.2% (active)

**Q.** O=[N+]([O-])c1cc(Br)c(O)c(/C=N/Nc2nc3ccccc3s2)c1 was tested. Which inhibition did it give?
**A.** 69.5% (active)

**Q.** Which inhibition does the source give for O=C(O)c1ccccc1/C=N/Nc1ccc(S(=O)(=O)Nc2ccc(Cl)cc2)cc1[N+](=O)[O-] here?
**A.** 50.4% (active)

**Q.** How did the inhibition turn out when COc1ccc(Br)cc1/C=N/Nc1ccc(S(=O)(=O)Nc2ccccc2C(=O)O)cc1[N+](=O)[O-] was run?
**A.** 20.7%

**Q.** CC(=O)Oc1ccc(N(C(C)=O)S(=O)(=O)c2ccc3ccccc3c2)cc1Br was tested. Which inhibition did it give?
**A.** 30.6% (active)

**Q.** With CCC(CO)Oc1cc(NC(=O)c2cccc(F)c2)c2ncn(C(C)C)c2c1 (stereo not given) as the compound, how does the inhibition read?
**A.** 1.62%

**Q.** How did the inhibition turn out when CC(C)COC(=O)n1c(=O)oc2ccc(S(=O)(=O)N3CCCCC3)cc21 was run?
**A.** 49.4% (active)

**Q.** NNc1nc2c(Cl)cccc2s1 was tested. Which inhibition did it give?
**A.** 24%

**Q.** For Cc1cccc(N2CCN(Cc3nc(C4CC4)no3)CC2)n1, which inhibition is on record?
**A.** -2.12%

**Q.** How did the inhibition turn out when Cc1ccc(NC(=O)Cc2nc(COC(=O)C(C)NS(=O)(=O)c3ccc(C)cc3)cs2)cc1 (stereo not given) was run?
**A.** 7.11%

**Q.** How did the inhibition turn out when C/C(=N\NC(=O)c1ccc(C)cc1)C1C(=O)c2ccccc2C1=O was run?
**A.** 35.3% (active)

**Q.** For O=C(O)c1cc([N+](=O)[O-])c(Nc2cccc3ccccc23)c([N+](=O)[O-])c1, which inhibition is on record?
**A.** 39.9% (active)

**Q.** For CC(C)c1ccc(CC(=O)N2CCC2(C)C(=O)NS(=O)(=O)c2ccc(C(C)(C)C)cc2)cc1 (stereo not given), which inhibition is on record?
**A.** 68.5% (active)

**Q.** Nc1[nH]c(C(=O)c2ccc(Br)cc2)c(-c2ccc3c(c2)OCO3)c1C(=O)NCCc1c[nH]c2ccccc12 was tested. Which inhibition did it give?
**A.** 36.9% (active)

Target: Oxysterols receptor LXR-beta (Homo sapiens) (UniProt P55055)
Sequence (P55055 whole entry, looked up): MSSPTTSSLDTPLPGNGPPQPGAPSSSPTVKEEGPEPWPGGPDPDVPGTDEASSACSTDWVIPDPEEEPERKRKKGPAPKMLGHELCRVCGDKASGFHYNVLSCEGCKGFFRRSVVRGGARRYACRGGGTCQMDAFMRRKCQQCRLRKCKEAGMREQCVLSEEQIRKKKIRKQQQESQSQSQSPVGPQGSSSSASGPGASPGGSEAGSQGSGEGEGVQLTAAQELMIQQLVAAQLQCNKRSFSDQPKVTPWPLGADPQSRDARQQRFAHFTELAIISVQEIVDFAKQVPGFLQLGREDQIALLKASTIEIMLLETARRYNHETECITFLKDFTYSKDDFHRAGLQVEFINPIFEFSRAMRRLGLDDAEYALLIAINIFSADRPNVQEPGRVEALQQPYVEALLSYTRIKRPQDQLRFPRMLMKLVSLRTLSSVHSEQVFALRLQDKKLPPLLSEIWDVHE
Assay: nonspecific reporter activation via LXR – cell-based, luminescence, HEK293, H. contortus campaign, counter-screen for hcDAF-12 agonist project, confirmation (AID 743027;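 active = mean percent activation of the reporter above a cutoff set as the average over tested compounds plus their standard deviation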)
Details: HEK293 Gal4-LXR tk-luc reporter, 24 h, at 6.8 µM, active compounds read high, normalized: DMSO 0%, positive control 100%
In short: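 System: HEK293 cells transfected with Gal4-LXR vector plus GAL4-driven tk-luciferase reporter / Replicates: triplicate wells per compound / Detection: luciferase luminescence read with One-Glo reagent / Read-out basis: % activation / Timing: 24 h compound exposure at 37 °C, 5% CO2 / Benchmarks: DMSO low control, positive-control high control / Compound dosing: 6.8 µM single dose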

**Q.** With CCn1cc(CN2CCN(CC(C)(C)C)C(CCO)C2)c2ccccc21 (stereo not given) as the compound, how does the activation read?
**A.** -0.12%

**Q.** For COc1ccc(-c2cn3ccc(C)cc3n2)cc1, which activation is on record?
**A.** 1.71%

**Q.** For CN(CC(=O)Nc1cccc(F)c1)C(=O)C1CC(=O)N(CCc2ccccc2)C1 (stereo not given), which activation is on record?
**A.** -0.05%

**Q.** Cc1ccc2nc(-c3ccccc3)c(CC3CCCCC3)n2c1 was tested. Which activation did it give?
**A.** 0.85%

**Q.** c1ccc2sc(NN=C3CCCC3)nc2c1 was tested. Which activation did it give?
**A.** 1.38%

**Q.** Which activation does the source give for Cc1ccc(S(=O)(=O)Nc2nc3ccccc3nc2N2CCc3ccccc3C2)cc1 here?
**A.** 0.14%

**Q.** Cc1ccc2cc(/C=N/Nc3ccc(C(=O)O)cc3)c(Cl)nc2c1 was tested. Which activation did it give?
**A.** 0.97%

**Q.** For CC(C)c1ccc(C=NNc2ccc([N+](=O)[O-])cn2)cc1, which activation is on record?
**A.** 1.84%

**Q.** For Clc1cccc(-c2nc3nc4ccccc4nc3n2Cc2ccco2)c1, which activation is on record?
**A.** 0.26%

**Q.** Fc1ccc2nc(Nc3nc4c(s3)CCCC4)sc2c1 was tested. Which activation did it give?
**A.** 1.24%

**Q.** With NNc1nc2c(Cl)cccc2s1 as the compound, how does the activation read?
**A.** -0.01%

**Q.** Cc1c(C=O)c2ccccc2n1CC(=O)O was tested. Which activation did it give?
**A.** -0.12%

**Q.** Cc1ccccc1Nc1nnc(SCC(=O)c2cc3ccccc3o2)s1 was tested. Which activation did it give?
**A.** -0.11%

Test system: Nuclear hormone receptor DAF-12 (Haemonchus contortus)
Assay: hcDAF-12 luciferase reporter activation, retest – cell-based, luminescence, HEK293, lit1-tk-luc, triplicate, confirmation (AID 743032;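 active = mean activation across triplicate tests above the threshold derived from the earlier primary screen, cut at about 5.5% in these data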;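 also: 0% = DMSO only wells and 100% = 3 µM Δ7-dafachronic acid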)
Details: HEK293 hcDAF-12 lit1-tk-luc reporter, at 6.8 µM, active compounds read high, % of Δ7-dafachronic acid response

**Q.** For CCn1cc(CN2CCN(CC(C)(C)C)C(CCO)C2)c2ccccc21 (stereo not given), which activation is on record?
**A.** 3.73%

**Q.** COc1ccc(-c2cn3ccc(C)cc3n2)cc1 was tested. Which activation did it give?
**A.** 9.09% (active)

**Q.** With CN(CC(=O)Nc1cccc(F)c1)C(=O)C1CC(=O)N(CCc2ccccc2)C1 (stereo not given) as the compound, how does the activation read?
**A.** 4.2%

**Q.** Which activation does the source give for Cc1ccc2nc(-c3ccccc3)c(CC3CCCCC3)n2c1 here?
**A.** 9.61% (active)

**Q.** How did the activation turn out when c1ccc2sc(NN=C3CCCC3)nc2c1 was run?
**A.** 6.89% (active)

**Q.** Cc1ccc(S(=O)(=O)Nc2nc3ccccc3nc2N2CCc3ccccc3C2)cc1 was tested. Which activation did it give?
**A.** 8.94% (active)

**Q.** For Cc1ccc2cc(/C=N/Nc3ccc(C(=O)O)cc3)c(Cl)nc2c1, which activation is on record?
**A.** 8.18% (active)

**Q.** CC(C)c1ccc(C=NNc2ccc([N+](=O)[O-])cn2)cc1 was tested. Which activation did it give?
**A.** 12% (active)

**Q.** Which activation does the source give for Clc1cccc(-c2nc3nc4ccccc4nc3n2Cc2ccco2)c1 here?
**A.** 5.41%

**Q.** Which activation does the source give for Fc1ccc2nc(Nc3nc4c(s3)CCCC4)sc2c1 here?
**A.** 11.5% (active)

**Q.** How did the activation turn out when NNc1nc2c(Cl)cccc2s1 was run?
**A.** 1.23%

**Q.** With Cc1c(C=O)c2ccccc2n1CC(=O)O as the compound, how does the activation read?
**A.** 1.56%

**Q.** How did the activation turn out when Cc1ccccc1Nc1nnc(SCC(=O)c2cc3ccccc3o2)s1 was run?
**A.** 1.9%
